Measured values published in PubChem BioAssay AID588627 (Johns Hopkins Ion Channel Center, 2011).
The campaign covered roughly 310,000 compounds. About 1,400 (0.45%) were called active.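 Rule for the calls: active = calcium response B-score plate-corrected fluorescence ratio at least 3 library SD, with starting fluorescence B-score inside 5 SD; inactive = the rest.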 For the sample, actives were picked, then their nearest neighbours and some compounds at random.

Molecular target: Mas-related G-protein coupled receptor member X1 (Homo sapiens) (UniProt Q96LB2)
Assay: agonists of human MrgX1 receptor, primary screen, HEK293 cells, Fluo-4 calcium flux (AID 588627);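 for B-score: B-score of the peak-minus-trough calcium fluorescence change over baseline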
Details: Fluo-4 calcium fluorescence, agonist mode, at 10 µM; hits give high values
How it was run: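 System: HEK293 cells stably expressing human MrgX1 receptor; Dosing: test compound in the initial addition of three; Schedule: overnight plating, then 30 min 37 °C plus 30 min room-temperature dye loading; Detection: kinetic calcium dye fluorescence, Fluo-4 NW; Controls: per-plate positive and negative controls for Z′ factor.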

Mas-related G-protein coupled receptor member X1 (Homo sapiens), sequence (Q96LB2 whole entry, looked up): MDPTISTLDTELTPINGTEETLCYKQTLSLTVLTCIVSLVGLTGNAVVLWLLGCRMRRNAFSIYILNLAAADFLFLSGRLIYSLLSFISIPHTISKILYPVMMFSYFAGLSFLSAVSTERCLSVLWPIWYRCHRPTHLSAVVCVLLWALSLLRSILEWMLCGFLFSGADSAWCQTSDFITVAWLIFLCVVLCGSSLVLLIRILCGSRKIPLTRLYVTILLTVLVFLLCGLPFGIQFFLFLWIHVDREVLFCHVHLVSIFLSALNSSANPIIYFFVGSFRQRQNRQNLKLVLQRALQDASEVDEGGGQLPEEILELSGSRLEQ

B-score, active:
Nc1ccccc1SC(C[N+](=O)[O-])c1ccccc1 (stereo not given) 28.1
CCOC(=O)c1[nH]c2ccc(C)cc2c1N=C(C)N(C)C 44.7
O=C(CCN1CCc2ccccc2C(O)(c2ccccc2)C1)c1ccc2c(c1)OCCO2 (stereo not given) 29.6
CC(=O)OC(C)C[N+](C)(C)C (stereo not given) 119
O=C1C(=O)N(c2ccccc2)c2ccccc21 29.6
NC(N)=N/N=C/c1ccc(Cl)c([N+](=O)[O-])c1 28.4

B-score, inactive:
Cn1c(=O)c2cc(S(=O)(=O)NCCC(=O)Nc3ccc(F)cc3F)ccc2n(C)c1=O
CCCCCC(=O)NC(=S)NNC(=O)c1ccc([N+](=O)[O-])cc1
COc1ccc(OC)c(C(=O)c2coc3ccc(OC)cc23)c1
CCOc1cccc(OCCCOc2cccc3cccnc23)c1
COCCNC(=O)C(c1ccc(O)cc1)N(C(=O)CCC(=O)Nc1nccs1)c1ccc(C)cc1 (stereo not given)
COc1cccc(-c2ccc(SCC(=O)N3CCN(c4ccccc4)CC3)nn2)c1
CCCNC(=S)N1CCC(NC(=O)c2ccc(OC)cc2)CC1
C/C(=N\NC(=O)c1ccc2ccccc2c1)c1cccnc1
CCOC(=O)C1CCN(C(=O)C2(NC(=O)Nc3cccc(F)c3)CCCCC2)CC1
C/C(=N\Nc1cccc(C(=O)O)c1)c1ccc2c(c1)Nc1ccccc1S2
O=C1/C(=C\c2ccsc2)NC(=S)N1c1ccccc1
Cc1ccc(NC(=O)c2ccn(C(=O)Nc3ccccc3)n2)c(C)c1
C=CCC1=C/C(=C\c2c(N)n3nc(CC(=O)N4CCOCC4)sc3nc2=O)C=C(OC)C1=O
CCOC(=O)/C=c1\s/c(=C\c2ccc(C#N)cc2)c(=O)n1CC(=O)Nc1cccc(C)c1C
O=C(Cn1ccc2cc(S(=O)(=O)N3CCCC3)ccc21)NCc1ccccc1
CC(=O)c1ccc(N=C2SCCCN2C(=O)C2CCCCC2)cc1
CCN(CC)S(=O)(=O)c1ccc(N2CC(C(=O)NCc3cccnc3)CC2=O)cc1 (stereo not given)
COc1ccc(OC)c(NC(=O)c2ccc3c(c2)C(=O)N(c2ccc(OC(C)=O)cc2)C3=O)c1
CCC(C)c1ccccc1N1CC(C(=O)N2CCN(S(=O)(=O)c3ccc(F)cc3)CC2)CC1=O (stereo not given)
O=C1c2ccccc2C(=O)N1c1cccc2ccccc12
Cc1c2cnn(CC(=O)NCCCN3CC(C)CC(C)C3)c(=O)c2c(C)n1Cc1ccc(Cl)cc1 (stereo not given)
COc1cccc(COC(=O)C2CCN(S(=O)(=O)c3ccc(Cl)cc3)CC2)c1OC
CCOc1ccc(NC(=O)c2ccc(NC(=O)CN3C(=O)C(=O)N(CC(C)C)C3=O)cc2)cc1
CC1CN(C(=O)COC(=O)c2cccc(NS(=O)(=O)c3ccccc3)c2)CC(C)O1 (stereo not given)
